Screens: PubChem BioAssay, several laboratories
This is a sample that favours compounds with a hit; in the whole collection about 6.4% have one here.
HUVEC prolif 384: inhibitors of HUVEC proliferation, primary screen, cell-based, 384-well. AID 648, 2007. hit rate 1.1% among 86,000. CellTiter-Glo luminescence, 72 h; hits give low values. viability, % at 10 µM (by protocol);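 active = viability at or below 30%; inactive = viability above 30%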;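 also: 100% = median luminescence of DMSO-only cell control wells on each plate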
Fibroblast inh: antiproliferative effect on LL 47 fibroblasts – human, LL 47 cells, CellTiter-Glo luminescence, primary screen | LL 47 human lung fibroblast viability, ATP luminescence; hits give low values | viability, % at 10 µM | hit rate 1.1% among 85,000;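 active = viability at or below 50% in the single dose screen; inactive = viability above 50%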;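 also: compound exposure lasted 72 h before the ATP readout; 100% = median luminescence of untreated cell-only wells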
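Benchmarks: Cell-only wells, no compound | Test system: LL 47 human lung fibroblasts, passage 12 or lower | Input: 1,150 cells/well | Measured by: CellTiter-Glo luminescence measuring cellular ATP | Medium: IMEM, 15% FBS supplement | Schedule: Overnight attachment after seeding, then 72 h compound exposure at 37 °C | Doses: Compound addition at 0.1% DMSO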
H69AR inhibit: proliferation blockers of H69AR lung cancer cells, primary screen, cell-based, human, 86K library. H69AR lung tumor viability, ATP luminescence, 72 h; hits give low values. viability, % at 10 µM. hit rate 6% among 85,000. AID 598, 2007;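 active = viability at or below 40%; inactive = viability above 40%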;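 also: multidrug resistant small cell line overexpressing MRP-1 efflux transporter; 100% = mean luminescence of untreated control wells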
Jurkat viability: cytotoxicity toward Jurkat T cells, primary screen, cytotoxicity control, cell-based, Jurkat E6.1, 60K MLSMR library. AID 463, 2006. Jurkat E6.1 viability, ATP luminescence, 48 h. inhibition, % at 4 µM. hit rate 1.2% among 56,000;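 active = inhibition above the mean inhibition of all tested compounds plus 3 SD, cut at about 28% in these data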
The depositor's hits bear a star; . = no result given.

SMILES | HUVEC prolif 384 | Fibroblast inh | H69AR inhibit | Jurkat viability
O=C(/C=C/Sc1ccccc1)c1ccc(Cl)cc1 | 48.9 | 32.8* | 1.6* | .
COc1ccc(C(C)=O)cc1COc1ccc(-n2cnnn2)cc1 | 115.8 | 101.3 | 112.9 | .
C[C@H](NC(=O)Nc1ccc2c(c1)OCCO2)C(=O)O | 107.8 | 96.9 | 94.9 | -8.1
CN1CCN(c2nc3ccccc3nc2C(C#N)C(=O)OC2CCCCC2)CC1 (configuration not stated) | 3.7* | 70.7 | 19.4* | 5.6
Cc1c(C(=O)N2CCOCC2)sc2ncnc(N3CCc4ccccc4C3)c12 | 87.5 | 96.4 | 63.5 | 8.7
N#Cc1c(N2CCN(C(=O)c3ccco3)CC2)nc(-c2ccccc2)c2c1CCCC2 | 62.7 | 91.3 | 41.9 | 5.7
CCN1CCN(c2ncc(C(=O)Nc3cc(Cl)ccc3OC)c3ccccc23)CC1 | 19.4* | 68.5 | 12.3* | 11.2
CCN1CCc2c(C#N)c(NCc3ccccc3)nc(N(CC)CC)c2C1 | 55.3 | 82.1 | 57.6 | .
O=C1NCCCc2c1oc1ccc(O)cc21 | 101.8 | 104.8 | 65.4 | 1.0
O=C(COCc1nc2ccccc2c(=O)[nH]1)NC1CCCC1 | 85.2 | 98.6 | 96.5 | 2.6
CCOC(=O)c1c(NC(=O)c2ccc(-n3cnnn3)cc2)sc2c1CCCC2 | 36.3 | . | 2.1* | -2.2
CCOc1ccc(NCc2nnc(SCC(=O)Nc3cc(C)on3)n2-c2ccccc2OC)cc1 | 65.0 | 79.8 | 11.8* | 5.8
COc1cccc(C(=O)Oc2c(CN3CCOCC3)cc(Cl)c3cccnc23)c1 | 71.7 | 6.5* | 1.5* | .
COc1cc(C(=O)Oc2c(CN3CCOCC3)cc(Cl)c3cccnc23)cc(OC)c1OC | 82.4 | 4.7* | 2.1* | 7.3
COc1ccc(OC)c(NC(=O)Cc2coc3cc(C)cc(C)c23)c1 | 100.6 | 108.7 | 82.6 | .
CCOC(=O)C1=C(C)n2c(s/c(=C/c3cccc([N+](=O)[O-])c3)c2=O)=NC1c1ccc(O)c(OC)c1 (configuration not stated) | 7.4* | 16.9* | 3.2* | .
CCN1C(=O)C(O)(C2COC(C)(C)CC2=O)c2ccccc21 (configuration not stated) | 88.7 | 96.6 | 59.0 | .
CCCCCSc1nc2c(cnn2-c2ccccc2)c(=O)[nH]1 | 81.1 | 95.6 | 26.5* | 3.0
Cc1cccc(-c2nnc3n2N=C(c2ccccc2)CS3)c1 | 97.1 | 90.9 | 36.0* | .
CCn1c(COc2ccccc2C)nnc1SCC(=O)CC(=O)Nc1ccccc1OC | 79.3 | 93.1 | 85.1 | -5.0
COc1ccc(-c2cc(C(=O)Nc3c(C)nn(Cc4ccc(Cl)cc4)c3C)no2)cc1 | 41.9 | 54.3 | 16.0* | .
Cc1ccc(C2NC(=O)NC(O)(C(F)(F)F)C2C(=O)c2ccccc2)o1 (configuration not stated) | 99.1 | 91.2 | 89.7 | -2.9
COc1cc(-c2nc3ccccc3s2)ccc1O | 50.2 | 90.3 | 39.6* | .
O=C(Nc1ccc(OC(F)F)cc1)Nc1cccc(C(F)(F)F)c1 | 31.4 | 38.2* | 3.7* | .
FC(F)Sc1ccc(NC(=S)NC2CCCCC2)cc1 | 49.1 | 96.2 | 18.4* | .
SMILES | HUVEC prolif 384 | Fibroblast inh | H69AR inhibit | Jurkat viability
CCOC(=O)c1c(C)oc2c1c(C=NCc1ccccn1)c(O)c1ccccc12 | 48.1 | 91.5 | 26.8* | 2.7
Cc1ccc(-n2nc3c(N4CCN(c5ccccc5)CC4)nnc(C)c3c2C)cc1 | 75.0 | 95.1 | 65.8 | .
O=C(CCC1CCCC1)N1CCN(C2CCCC2)CC1 | 94.3 | 87.0 | 87.7 | -4.4
Cc1cc(-c2nnc3n2N=C(c2ccc(-c4ccccc4)cc2)CS3)n[nH]1 | 28.2* | 60.1 | 3.9* | -1.3
CC(C)(C)C(=O)CC1(O)C(=O)N(Cc2ccccc2)c2ccccc21 (configuration not stated) | 103.5 | 100.4 | 90.7 | .
CCn1c(SCC(=O)Nc2ccc(NC(=O)c3ccco3)c(OC)c2)nc2ccccc2c1=O | 52.9 | 87.7 | 10.0* | -0.6
C=CCNc1nc(NCc2ccccc2)c(C#N)c2c1CN(C)CC2 | 11.1* | 57.7 | 29.5* | .
COc1cccc(-c2nc(CS(=O)(=O)CC(=O)NCCC(C)C)c(C)o2)c1 | . | . | . | -0.1
CCC(C)n1c(NC(=O)c2ccccc2)c(C#N)c2nc3ccccc3nc21 (configuration not stated) | 51.4 | 100.9 | 2.9* | .
CCOC(=O)c1c(NC(=O)CSc2nnnn2C)sc(C)c1C | 83.8 | 95.8 | 80.4 | 9.6
CN1C(=O)N(C)C2(c3ccccc3)N(C)C(=O)NC12c1ccccc1 (configuration not stated) | 98.1 | 94.9 | 97.1 | 1.1
O=C1NCCCC1C(=O)Nc1ccccc1C(F)(F)F (configuration not stated) | 100.7 | 100.1 | 99.6 | .
COC(=O)c1cc(OC)c(OC)cc1NC(=O)c1ccc(C)o1 | 80.7 | 104.1 | 66.5 | .
Cc1ccc2oc(=O)c3cnn(CC(=O)N(CCC(C)C)Cc4ccco4)c3c2c1 | 70.6 | 97.2 | 38.1* | 1.4
CCCC1=Nc2cc(C(=O)NCCCOCC)ccc2Sc2ccccc21 | 38.1 | 57.8 | 33.0* | .
CC(C)c1ccc(-c2c(C#N)c(N)nc(SCC(=O)N3CCCCC3)c2C#N)cc1 | 27.8* | 72.3 | 62.7 | .
O=S1(=O)C=C(SCCN2CCCCC2)c2ccccc21 | 97.0 | 83.1 | 62.3 | -2.6
O=C(Oc1ccc(Cl)c2cccnc12)N1CCOCC1 | . | . | . | 0.7
COCCn1c(SCC(=O)Nc2ccc(NC(=O)c3ccco3)c(OC)c2)nc2ccccc2c1=O | 32.5 | 93.2 | 31.4* | .
CC1CCN(CCCNC(=O)c2ccc(CSCc3cccc(Cl)c3)o2)CC1 | 69.8 | 77.2 | 69.6 | .
Cc1ccccc1Cn1nnc2c1C(=O)c1ccccc1C2=O | 2.1* | 32.0* | 12.2* | .
CCOC(=O)c1cc2sccc2n1CC(=O)c1ccc2c(c1)OCCO2 | 79.5 | 96.2 | 71.6 | -1.0
COC(=O)C1=C(C)NC(=O)C1(NC(=O)CN1CCCC1=O)C(F)(F)F (configuration not stated) | 109.5 | 106.4 | 92.0 | -6.1
Cc1cc(C)cc(OC(=O)CS(=O)c2ccc(C(F)(F)F)cc2[N+](=O)[O-])c1 (configuration not stated) | 64.4* | 83.6 | 15.1* | .
c1ccc(-c2nc(NCCCn3ccnc3)c3oc4ccccc4c3n2)cc1 | 54.1 | 88.2 | 17.9* | .
FC(F)(F)c1cc(-c2ccccc2)nc(NC2CCCC2)n1 | 98.4 | 99.5 | 100.3 | .
CCOC(=O)n1c(=O)oc2ccc(Cl)cc21 | 67.9 | 94.6 | 38.2* | .
O=C(OCC(=O)N(C1CCCCC1)C1CCCCC1)c1cnccn1 | 98.1 | 106.5 | 1.2* | 5.2
Clc1ccc(COn2nnc3ccccc32)c(Cl)c1 | 88.5 | 85.9 | 86.9 | 5.8
CC(c1ccccc1)N1C(=O)c2ccccc2C1O (configuration not stated) | 98.6 | 99.2 | 90.5 | .
